{"source": "ChEMBL document CHEMBL4732273", "about": "“In Silico Targeting of the Long Noncoding RNA MALAT1” (ACS Med Chem Lett, 2021)", "key": {"[1]": {"assay": "Binding affinity to biotinylated-MALAT1 RNA (unknown origin) at 200 uM measured after 140 secs by Surface plasmon resonance analysis", "details": "time 140.0 sec", "summary_of_the_method": "(§1)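 The RNA was 3′-biotinylated by ligating pCp-biotin with T4 RNA ligase 1 after dephosphorylation, then immobilized on the SPR chip at 300 RU. Compounds were injected as 50 μL at 200 μM at a 20 μL/min flow rate, followed by 60 s of dissociation. Biotinylated tRNA was immobilized and run the same way as the negative-control surface.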"}, "tRNA": {"tested_on": "tRNA", "assay": "Binding affinity to biotinylated-tRNA (unknown origin) at 200 uM measured after 120 secs by Surface plasmon resonance analysis", "assay_type": "nucleic-acid assay", "details": "time 120.0 sec", "summary_of_the_method": "as §1"}, "[2]": {"assay": "Binding affinity to biotinylated-MALAT1 RNA (unknown origin) by Surface plasmon resonance analysis", "summary_of_the_method": "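Surface plasmon resonance on MALAT1 RNA that was 3′-biotinylated by pCp-biotin ligation with T4 RNA ligase 1 and immobilized at 300 RU. Compound was flowed at 20 μL/min with 60 s of dissociation. A biotinylated tRNA surface served as the negative control. The dissociation constant was derived from the SPR sensorgram analysis.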"}}, "note": "The source made the active and inactive calls. The rule behind the calls is not given here."}
{"smiles": "Cc1ccc(NC(=O)NCC2CCCN(C3CCN(C)CC3)C2)cc1", "note": "(stereo unspecified)", "values": [{"measurement": "Activity", "setting": "[1]", "value": "Active"}, {"measurement": "Activity", "setting": "tRNA", "value": "Active"}]}
{"smiles": "c1ccc2sc(C3CCCN(Cc4cc5n(n4)CCCNC5)C3)nc2c1", "note": "(stereo unspecified)", "values": [{"measurement": "Activity", "setting": "[1]", "value": "Active"}, {"measurement": "Activity", "setting": "tRNA", "value": "inactive"}]}
{"smiles": "COc1ncccc1CN1CCN(c2ccc(C(N)=O)cc2)CC1", "values": [{"measurement": "Activity", "setting": "[1]", "value": "Active"}, {"measurement": "Activity", "setting": "tRNA", "value": "Active"}]}
{"smiles": "CN1CCC(O)(Cn2cnc3ccc(F)cc3c2=O)CC1", "values": [{"measurement": "Activity", "setting": "[1]", "value": "Active"}, {"measurement": "Activity", "setting": "tRNA", "value": "inactive"}]}
{"smiles": "NS(=O)(=O)c1ccc(CNC2CCC3(CCNCC3)CC2)cc1", "values": [{"measurement": "Activity", "setting": "[1]", "value": "Active"}, {"measurement": "Activity", "setting": "tRNA", "value": "inactive"}, {"measurement": "Kd", "setting": "[2]", "value": 400, "unit": "µM"}]}
{"smiles": "O=C(c1cc(=O)[nH]c2cc(F)ccc12)N1CCCC(N2CCCC2)C1", "note": "(stereo unspecified)", "values": [{"measurement": "Activity", "setting": "[1]", "value": "Active"}]}
{"smiles": "CCN1CCCC1CNC(=O)CCC1CCN(Cc2cc3ccccc3s2)CC1", "note": "(stereo unspecified)", "values": [{"measurement": "Activity", "setting": "[1]", "value": "Active"}, {"measurement": "Activity", "setting": "tRNA", "value": "Active"}]}
{"smiles": "NCC1Cc2cccc(-c3cc4c(cc3C(N)=O)OCO4)c2O1", "note": "(stereo unspecified)", "values": [{"measurement": "Activity", "setting": "[1]", "value": "Active"}, {"measurement": "Activity", "setting": "tRNA", "value": "Active"}]}
